In general, MIC refers to the least concentration at which growth counts as inhibited. Low readings indicate inhibition by little substance, high ones a need for much substance.

The structures appear in SMILES notation. In brackets after ≈: the same amount, converted by molar mass. Activity calls are given as the source filed them. The calls are words filed in the database; no cut-off is given here. A value given as a limit tells only on which side of the number the result lay.

For data set [1], the system named is Staphylococcus aureus. Nature of the data set: Antibacterial activity against methicillin-resistant Staphylococcus aureus by two fold serial microbroth dilution method. It is filed as functional. Summed up: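 Two-fold serial microbroth dilution in microdilution plates, run per CLSI, with clinical antibacterial drugs as positive controls. The MRSA strain was a drug-resistant clinical isolate from infected patients. MIC (μg/mL) was read as the lowest concentration giving complete inhibition of visible bacterial growth.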

For data set [2], the system named is Staphylococcus aureus. As to the kind of experiment: Antibacterial activity against Staphylococcus aureus by two fold serial microbroth dilution method. In kind it is functional. A digest of the protocol: (§1)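 Two-fold serial dilution in microdilution plates (micro broth dilution) following CLSI. Panel includes clinical drug-resistant isolates and ATCC reference strains. Clinical drugs were run as positive controls.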
For orientation: In broth dilution the organism is exposed to a series of concentrations in liquid medium.

The subject of data set [3] is Staphylococcus aureus. As to the kind of experiment: Antibacterial activity against Staphylococcus aureus ATCC 25923 by two fold serial microbroth dilution method. It is filed as functional. Summed up: as §1
Data set [4] deals with Enterococcus faecalis. As to the kind of experiment: Antibacterial activity against Enterococcus faecalis by two fold serial microbroth dilution method. It is filed as functional. A digest of the protocol:
as §1

For a further data set, the system named is Klebsiella pneumoniae. As to the kind of experiment: Antibacterial activity against Klebsiella pneumoniae by two fold serial microbroth dilution method. In kind it is functional. Summed up: as §1
The subject of data set [5] is Escherichia coli. As to the kind of experiment: Antibacterial activity against Escherichia coli by two fold serial microbroth dilution method. In kind it is functional. A digest of the protocol: as §1
For data set [6], the system named is Escherichia coli. As to the kind of experiment: Antibacterial activity against Escherichia coli ATCC 25922 by two fold serial microbroth dilution method. In kind it is functional. Summed up: as §1
Data set [7] has as its system Pseudomonas aeruginosa. As to the kind of experiment: Antibacterial activity against Pseudomonas aeruginosa by two fold serial microbroth dilution method. It is filed as functional. Summed up: as §1
The test system of data set [8] is Pseudomonas aeruginosa. As to the kind of experiment: Antibacterial activity against Pseudomonas aeruginosa ATCC 27853 by two fold serial microbroth dilution method. In kind it is functional. Summed up:
as §1

A further data set relates to Candida albicans. Nature of the data set: Antifungal activity against Candida albicans by two fold serial microbroth dilution method. In kind it is functional. Summed up: (§2)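 Antifungal MIC by two-fold serial dilution following CLSI, with a clinical drug as positive control. Panel includes clinical drug-resistant fungal isolates.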
For another data set, the system named is Candida tropicalis. As to the kind of experiment: Antifungal activity against Candida tropicalis by two fold serial microbroth dilution method. It is filed as functional. A digest of the protocol:
as §2

For another data set, the system named is Aspergillus fumigatus. As to the kind of experiment: Antifungal activity against Aspergillus fumigatus by two fold serial microbroth dilution method. It is filed as functional. Summed up: as §2
A short description of data set [9]: Cytotoxicity against human A549 cells assessed as cell viability at 64 ug/ml incubated for 24 hrs by MTT assay relative to control. It is filed as cell-based. The conditions noted are these: read-out: Activity. Summed up: (§3)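 A549 lung cancer cells and BEAS-2B normal lung epithelial cells were exposed to the compound at a range of concentrations up to 64 μg/mL for 24 h. Viability was read by colorimetric MTT cell proliferation assay. Doxorubicin at 0.5 µM served as positive control.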
For orientation: Tetrazolium assays rely on reduction of a dye to a coloured formazan, in cell work by metabolically active cells.

A short description of data set [10]: Cytotoxicity against human BEAS2B cells assessed as cell viability at 64 ug/ml incubated for 24 hrs by MTT assay relative to control. In kind it is cell-based. The conditions noted are these: BEAS-2B cells, read-out: Activity. A digest of the protocol: as §3
The test system of data set [11] is Enterococcus faecalis. Nature of the data set: Antibacterial activity against Enterococcus faecalis measured after 16 passages by microbroth dilution method. In kind it is functional, organism-based.
The subject of data set [12] is Enterococcus faecalis. As to the kind of experiment: Bactericidal activity against Enterococcus faecalis assessed as log10 reduction in CFU at MIC to 6XMIC by time kill kinetics analysis. It is filed as functional. Summed up: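 E. faecalis was exposed to the compound at MIC and 6 × MIC. Viable counts (log CFU/mL) were followed over time.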
The test system of data set [13] is Enterococcus faecalis. Nature of the data set: Induction of cell membrane permeabilization in Enterococcus faecalis at 12XMIC measured after 60 mins by PI staining based fluorescence assay. In kind it is organism-based. Summed up:
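E. faecalis cells were treated with the compound at 12 × MIC in the presence of propidium iodide, which enters only compromised cells and fluoresces on binding dsDNA. Fluorescence at 617 nm was followed over time, to about 120 min.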

The test system of data set [14] is DNA. As to the kind of experiment: Binding affinity to Enterococcus faecalis DNA assessed as hyperchromic effect by UV-visible spectrophotometric method. It is filed as nucleic-acid assay.
Data set [15] has as its system DNA. As to the kind of experiment: Binding affinity to Enterococcus faecalis DNA assessed as decrease in maximum absorption of DNA-NR complex at 530 nm by neutral red dye based absorption spectral assay. In kind it is nucleic-acid assay.
For a further data set, the target named is Albumin (Homo sapiens, UniProt P02768). Nature of the data set: Binding affinity to HSA by UV-visible spectrophotometric method. The conditions noted are these: isolated protein. In kind it is ADME.
Sequence of Albumin (P02768 whole entry): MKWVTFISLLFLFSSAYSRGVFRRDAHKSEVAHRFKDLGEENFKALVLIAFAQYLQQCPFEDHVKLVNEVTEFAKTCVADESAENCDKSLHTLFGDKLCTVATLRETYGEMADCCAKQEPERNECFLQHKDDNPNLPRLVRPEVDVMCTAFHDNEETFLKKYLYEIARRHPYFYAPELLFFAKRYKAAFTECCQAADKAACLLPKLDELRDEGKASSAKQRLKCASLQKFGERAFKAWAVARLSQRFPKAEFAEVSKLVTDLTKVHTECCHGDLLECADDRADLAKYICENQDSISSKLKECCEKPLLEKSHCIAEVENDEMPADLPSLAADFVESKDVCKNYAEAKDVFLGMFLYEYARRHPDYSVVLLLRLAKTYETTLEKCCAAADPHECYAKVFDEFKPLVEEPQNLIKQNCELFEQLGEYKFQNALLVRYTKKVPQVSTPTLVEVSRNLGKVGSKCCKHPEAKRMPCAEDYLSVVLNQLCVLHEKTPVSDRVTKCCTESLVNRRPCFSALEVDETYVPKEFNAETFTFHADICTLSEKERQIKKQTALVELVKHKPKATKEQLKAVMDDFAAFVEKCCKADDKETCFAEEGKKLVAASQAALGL
For data set [16], the system named is Staphylococcus aureus. Nature of the data set: Antibacterial activity against Staphylococcus aureus ATCC 29213 by two fold serial microbroth dilution method. In kind it is functional. Summed up: as §1
In data set [17] the test system is DNA. As to the kind of experiment: Binding affinity to Enterococcus faecalis DNA assessed as blue shift by UV-visible spectrophotometric method. In kind it is nucleic-acid assay.
Data set [18] deals with DNA. Nature of the data set: Binding affinity to Enterococcus faecalis DNA assessed as increase in absorption peak at 460 nm by neutral red dye based absorption spectral assay. It is filed as nucleic-acid assay.
For the next data set, the system named is Acinetobacter baumannii. As to the kind of experiment: Antibacterial activity against Acinetobacter baumannii by two fold serial microbroth dilution method. It is filed as functional. A digest of the protocol:
as §1

As to `Nc1ccc(S(=O)(=O)Nc2nccc(-n3ccc4ccccc43)n2)cc1`, the minimum inhibitory concentration (MIC) in the data set on Staphylococcus aureus [1] came to 2 µg/mL (≈ 5.47 µM); with Staphylococcus aureus [2], 32 µg/mL (≈ 87.6 µM); against Staphylococcus aureus [3], 4 µg/mL (≈ 10.9 µM); against Enterococcus faecalis [4], 1 µg/mL (≈ 2.74 µM); against Klebsiella pneumoniae it was 32 µg/mL (≈ 87.6 µM); with Escherichia coli [5], 32 µg/mL (≈ 87.6 µM). Further, the MIC with Escherichia coli [6] is 32 µg/mL (≈ 87.6 µM); in the data set on Pseudomonas aeruginosa [7] it was 8 µg/mL (≈ 21.9 µM); with Pseudomonas aeruginosa [8], 1 µg/mL (≈ 2.74 µM); against Candida albicans, 2 to 8 µg/mL (≈ 5.47 to 21.9 µM); against Candida tropicalis it was 2 to 8 µg/mL (≈ 5.47 to 21.9 µM); with Aspergillus fumigatus it was 2 to 8 µg/mL (≈ 5.47 to 21.9 µM). This molecule returned an MIC against Staphylococcus aureus [16] of 8 µg/mL (≈ 21.9 µM). Moreover, the viability at 24 h, 64 ug/ml in data set [9] and in [10] was 70% in each case. The outcome in the data set on Enterococcus faecalis [11], in the data set with Enterococcus faecalis [13], with DNA [14], with DNA [15], with DNA [17] and in the data set on DNA [18] was Active. The Activity in the data set with Enterococcus faecalis [12] is given as above 3 log10CFU/ml; at Albumin, “Active”.
Regarding `Cc1ncc([N+](=O)[O-])n1-c1ccnc(NS(=O)(=O)c2ccc(N)cc2)n1`, the MIC was determined as 64 µg/mL (≈ 170 µM) with Staphylococcus aureus [1]; 128 µg/mL (≈ 341 µM) against Staphylococcus aureus [2]; 128 µg/mL (≈ 341 µM) with Staphylococcus aureus [3]; 128 µg/mL (≈ 341 µM) against Enterococcus faecalis [4]; 64 µg/mL (≈ 170 µM) in the data set on Klebsiella pneumoniae; 128 µg/mL (≈ 341 µM) against Escherichia coli [5]. The MIC was found to be 256 µg/mL (≈ 682 µM) with Escherichia coli [6]; 256 µg/mL (≈ 682 µM) against Pseudomonas aeruginosa [7]; 128 µg/mL (≈ 341 µM) in the data set on Pseudomonas aeruginosa [8]; 64 µg/mL (≈ 170 µM) in the data set with Acinetobacter baumannii; 128 µg/mL (≈ 341 µM) with Staphylococcus aureus [16].
On to `Nc1ccc(S(=O)(=O)Nc2nccc(-n3ccnc3)n2)cc1`, for which the MIC against Staphylococcus aureus [1] worked out at 32 µg/mL (≈ 101 µM); in the data set on Staphylococcus aureus [2] it was 128 µg/mL (≈ 405 µM); against Staphylococcus aureus [3] it was 256 µg/mL (≈ 809 µM); in the data set on Enterococcus faecalis [4] it was 128 µg/mL (≈ 405 µM); against Klebsiella pneumoniae, 256 µg/mL (≈ 809 µM); with Escherichia coli [5], 256 µg/mL (≈ 809 µM). For the same molecule, the MIC came to 256 µg/mL (≈ 809 µM) in the data set with Escherichia coli [6]; 128 µg/mL (≈ 405 µM) against Pseudomonas aeruginosa [7]; 256 µg/mL (≈ 809 µM) against Pseudomonas aeruginosa [8]; 64 µg/mL (≈ 202 µM) against Acinetobacter baumannii; 128 µg/mL (≈ 405 µM) in the data set on Staphylococcus aureus [16].
As for `Nc1ccc(S(=O)(=O)Nc2nccc(-n3cnc4ccccc43)n2)cc1`, the MIC came out at 8 µg/mL (≈ 21.8 µM) in the data set on Staphylococcus aureus [1]; 256 µg/mL (≈ 699 µM) in the data set on Staphylococcus aureus [2]; 512 µg/mL (≈ 1400 µM) in the data set with Staphylococcus aureus [3]; 256 µg/mL (≈ 699 µM) in the data set on Enterococcus faecalis [4]; 256 µg/mL (≈ 699 µM) with Klebsiella pneumoniae; 128 µg/mL (≈ 349 µM) against Escherichia coli [5]. Further, the MIC in the data set with Escherichia coli [6] was found to be 256 µg/mL (≈ 699 µM); against Pseudomonas aeruginosa [7] it was 512 µg/mL (≈ 1400 µM); against Pseudomonas aeruginosa [8], 256 µg/mL (≈ 699 µM); against Acinetobacter baumannii, 512 µg/mL (≈ 1400 µM); with Staphylococcus aureus [16], 256 µg/mL (≈ 699 µM).
On to `Nc1ccc(S(=O)(=O)Nc2nccc(-n3ccc4cc(Br)ccc43)n2)cc1`, for which the MIC was 4 µg/mL (≈ 9 µM) against Staphylococcus aureus [1]; 64 µg/mL (≈ 144 µM) against Staphylococcus aureus [2]; 2 µg/mL (≈ 4.5 µM) with Staphylococcus aureus [3]; 4 µg/mL (≈ 9 µM) in the data set with Enterococcus faecalis [4]; 32 µg/mL (≈ 72 µM) with Klebsiella pneumoniae; 4 µg/mL (≈ 9 µM) in the data set with Escherichia coli [5]. Besides, the MIC in the data set on Escherichia coli [6] was 2 µg/mL (≈ 4.5 µM); against Pseudomonas aeruginosa [7], 4 µg/mL (≈ 9 µM); with Pseudomonas aeruginosa [8], 4 µg/mL (≈ 9 µM); in the data set with Acinetobacter baumannii, 128 µg/mL (≈ 288 µM); in the data set with Candida albicans, 2 to 8 µg/mL (≈ 4.5 to 18 µM); with Candida tropicalis, 2 to 8 µg/mL (≈ 4.5 to 18 µM). Besides, the MIC is 2 to 8 µg/mL (≈ 4.5 to 18 µM) against Aspergillus fumigatus and 16 µg/mL (≈ 36 µM) against Staphylococcus aureus [16].
On to `Cc1ccc2c(ccn2-c2ccnc(NS(=O)(=O)c3ccc(N)cc3)n2)c1`, for which the MIC worked out at 4 µg/mL (≈ 10.5 µM) against Staphylococcus aureus [1]; 16 µg/mL (≈ 42.2 µM) against Staphylococcus aureus [2]; 4 µg/mL (≈ 10.5 µM) against Staphylococcus aureus [3]; 8 µg/mL (≈ 21.1 µM) in the data set with Enterococcus faecalis [4]; 8 µg/mL (≈ 21.1 µM) with Klebsiella pneumoniae; 8 µg/mL (≈ 21.1 µM) against Escherichia coli [5]. Moreover, the minimal inhibitory concentration (MIC) against Escherichia coli [6] is 32 µg/mL (≈ 84.3 µM); against Pseudomonas aeruginosa [7], 4 µg/mL (≈ 10.5 µM); against Pseudomonas aeruginosa [8] it was 4 µg/mL (≈ 10.5 µM); against Acinetobacter baumannii, 64 µg/mL (≈ 169 µM); against Candida albicans, 2 to 8 µg/mL (≈ 5.27 to 21.1 µM); against Candida tropicalis it was 2 to 8 µg/mL (≈ 5.27 to 21.1 µM). Further, the MIC was 2 to 8 µg/mL (≈ 5.27 to 21.1 µM) in the data set with Aspergillus fumigatus and 16 µg/mL (≈ 42.2 µM) in the data set with Staphylococcus aureus [16].
For the molecule `CCc1nccn1-c1ccnc(NS(=O)(=O)c2ccc(N)cc2)n1`, the MIC against Staphylococcus aureus [1] turned out to be 128 µg/mL (≈ 372 µM); against Staphylococcus aureus [2] it was 128 µg/mL (≈ 372 µM); against Staphylococcus aureus [3], 128 µg/mL (≈ 372 µM); in the data set with Enterococcus faecalis [4], 64 µg/mL (≈ 186 µM); with Klebsiella pneumoniae it was 64 µg/mL (≈ 186 µM); in the data set with Escherichia coli [5] it was 128 µg/mL (≈ 372 µM). The MIC against Escherichia coli [6] is 512 µg/mL (≈ 1490 µM); against Pseudomonas aeruginosa [7], 128 µg/mL (≈ 372 µM); in the data set with Pseudomonas aeruginosa [8] it was 128 µg/mL (≈ 372 µM); with Acinetobacter baumannii it was 64 µg/mL (≈ 186 µM); in the data set on Staphylococcus aureus [16], 64 µg/mL (≈ 186 µM).

These data come from ChEMBL document CHEMBL4627266, “Design and biological evaluation of a novel type of potential multi-targeting antimicrobial sulfanilamide hybrids in combination of pyrimidine and azoles” (Bioorg Med Chem Lett, 2020).
